Laboratory results published in ChEMBL document CHEMBL2380307, “Discovery of diarylurea P2Y(1) antagonists with improved aqueous solubility” (Bioorg Med Chem Lett, 2013).

Experiments:
[1] = Permeability from apical to basolateral side of human Caco2 cells; type: ADME, cell-based; conditions: Caco-2, read-out: permeability
[2] = Oral bioavailability in rat at 1 mg/kg; type: ADME, organism-based; conditions: in vivo
Outline: (§1)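 Rat PK. Dosing was either 1 mg/kg IV/PO in 10% DMAC/10% EtOH/10% cremophor/70% H2O, or 1 mg/kg IV in 10% EtOH/10% cremophor/80% H2O, or 2 mg/kg IV with 5 mg/kg PO in 10% EtOH/10% cremophor/80% H2O. Read-outs: CL, Vss, t1/2, F.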

[3] = (§2) Metabolic stability in rat liver microsomes assessed as compound remaining after 10 mins; type: ADME, Microsome; conditions: liver microsomes, read-out: Stability
Outline: (§3)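 Liver microsomes incubated for 10 min; read-out is percentage of parent remaining.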

[4] = Half life in rat at 1 mg/kg, iv and po; type: ADME, organism-based; set-up: dose 1 mg/kg, route oral; conditions: in vivo; outline: as §1
[5] = Lipophilicity, log P of the compound by RP-HPLC analysis; type: physicochemical
Rattus norvegicus = experiment: Volume of distribution at steady state in rat at 1 mg/kg, iv and po; type: ADME, organism-based; set-up: dose 1 mg/kg, route oral; conditions: in vivo
Outline: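 Rats dosed at 1 mg/kg by both IV and PO routes in 10% DMAC/10% EtOH/10% cremophor/70% H2O. Steady-state volume of distribution was derived from the IV plasma profile.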

Liver microsomes [6] = experiment: (§4) Metabolic stability in human liver microsome assessed as compound remaining after 10 mins; type: ADME; conditions: microsomes, 10 min
Liver microsomes [7] = experiment: as §2; type: ADME, Microsome; conditions: microsomes, 10 min; outline: as §3
[8] = Half life in rat at 1 mg/kg, iv; type: ADME, organism-based; set-up: dose 1 mg/kg, route intravenous; conditions: in vivo; outline: as §1
Plasma [9] = experiment: Plasma concentration in rat at 1 mg/kg, iv followed by administered 25 mg/kg/hr of sustaining dose; type: ADME, organism-based; conditions: in vivo
Outline: (§5)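 Rats pretreated IV with a loading dose plus sustaining infusion (1 + 2.5, 1 + 5, 1 + 10 or 1 + 25 mg/kg + mg/kg/h). Arterial thrombosis was induced with FeCl2, and thrombus weight was measured; plasma concentrations were measured at each dose. n=6–8 per dose. Vehicle controls received 10% DMA/90% 5% dextrose IV.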

Plasma [10] = experiment: Plasma concentration in rat at 1 mg/kg, iv followed by administered […] of sustaining dose; type: ADME, organism-based; conditions: in vivo
Plasma [11] = experiment: Plasma concentration in rat at 1 mg/kg, iv followed by administered 10 mg/kg/hr of sustaining dose; type: ADME, organism-based; conditions: in vivo; outline: as §5
[12] = Clearance in rat at 1 mg/kg, iv; type: ADME, organism-based; set-up: dose 1 mg/kg, route intravenous; conditions: in vivo; outline: as §1
[13] = Volume of distribution at steady state in rat at 1 mg/kg, iv; type: ADME, organism-based; set-up: dose 1 mg/kg, route intravenous; conditions: in vivo, read-out: Vdss
Outline: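 Rat PK: single 1 mg/kg IV dose in 10% EtOH/10% cremophor/80% H2O. Vss was derived from plasma concentration–time data.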

Plasma [14] = experiment: Plasma concentration in rat at 1 mg/kg, iv followed by administered 5 mg/kg/hr of sustaining dose; type: ADME, organism-based; conditions: in vivo; outline: as §5
Plasma [15] = experiment: Plasma concentration in rabbit cuticle bleeding model at 15 mg/kg, iv followed by administered 23.4 mg/kg/hr of sustaining dose; type: ADME, organism-based, Oryctolagus cuniculus; conditions: in vivo
Outline: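 Rabbit cuticle bleeding model with IV loading dose plus sustaining infusion (15 or 9 mg/kg + 23.4 mg/kg/h). Measured ex vivo platelet aggregation blockade, cuticle bleeding time, average plasma concentration and blood pressure.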

[16] = as §4; type: ADME, microsomes; conditions: liver microsomes, read-out: Stability
[17] = Volume of distribution at steady state in rat at 2 mg/kg, iv and 5 mg/kg, po; type: ADME, organism-based; conditions: in vivo, read-out: Vdss
Outline: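 Rats given 2 mg/kg IV and 5 mg/kg PO in 10% EtOH/10% cremophor/80% H2O. Vss was obtained from the IV pharmacokinetic profile.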

[18] = Clearance in rat at 2 mg/kg, iv and 5 mg/kg, po; type: ADME, organism-based; conditions: in vivo; outline: as §1
[19] = Half life in rat at 2 mg/kg, iv and 5 mg/kg, po; type: ADME, organism-based; conditions: in vivo; outline: as §1
[20] = Oral bioavailability in rat at 5 mg/kg; type: ADME, organism-based; conditions: in vivo; outline: as §1

CC(C)(C)c1ccccc1Oc1ncccc1NC(=O)Nc1ccc(OC(F)(F)F)cc1
Papp A→B [1]: 2.1 ×10⁻⁶ cm/s | bioavailability [2]: 7% | remaining at 10 min [3]: 86% | half-life [4]: 15 h | logP [5]: 5.7 | Vdss (Rattus norvegicus): 5.6 L/kg

CN(C)Cc1ccc(NC(=O)Nc2cccnc2Oc2ccccc2C(C)(C)C)c(F)c1
logP [5]: 4.2

CC(C)(C)c1ccccc1Oc1ncccc1NC(=O)Nc1ccc(N2CCCCC2)cc1
logP [5]: 5.5

CN(C)Cc1ccc(-c2ccc(NC(=O)Nc3cccnc3Oc3ccccc3C(C)(C)C)c(F)c2)cc1
logP [5]: 5.4

CC(C)(C)c1ccccc1Oc1ncccc1NC(=O)Nc1ccc(OCC2CCN(Cc3ccccc3)CC2)cc1F
logP [5]: 5.8

CC(C)(C)c1ccccc1Oc1ncccc1NC(=O)Nc1ccc(-c2ccccc2CO)cc1F
logP [5]: 5.5

CN(C)Cc1cccc(-c2ccc(NC(=O)Nc3cccnc3Oc3ccccc3C(C)(C)C)c(F)c2)c1
logP [5]: 5.5

CN(C)CC(C)(C)COc1ccc(NC(=O)Nc2cccnc2Oc2ccccc2C(C)(C)C)c(F)c1
Stability (Liver microsomes [6]): Unstable | Stability (Liver microsomes [7]): Unstable | logP [5]: 5.2

CC(C)(C)c1ccccc1Oc1ncccc1NC(=O)Nc1ccc(N2CCNCC2)cc1
logP [5]: 3.2

CN(C)Cc1ccccc1-c1ccc(NC(=O)Nc2cccnc2Oc2ccccc2C(C)(C)C)c(F)c1
half-life [8]: 1.5 h | Stability (Liver microsomes [6]): Unstable | concentration (Plasma [9]): 13.7 µM | concentration (Plasma [10]): 1.3 µM | concentration (Plasma [11]): 8.5 µM | clearance [12]: 158 mL/min/kg | Vd [13]: 8.7 L/kg | remaining at 10 min [3]: 24% | logP [5]: 5.3 | concentration (Plasma [14]): 3.6 µM | concentration (Plasma [15]): 5 µM

CC(C)CN1CCC(COc2ccc(NC(=O)Nc3cccnc3Oc3ccccc3C(C)(C)C)cc2)CC1
logP [5]: 4.5

CC(C)(C)c1ccccc1Oc1ncccc1NC(=O)Nc1ccc(N2CCN(Cc3ccccc3)CC2)cc1
logP [5]: 5.8

CN1CCN(c2ccc(NC(=O)Nc3cccnc3Oc3ccccc3C(C)(C)C)cc2)CC1
logP [5]: 3.9

CC(C)CCN1CCC(COc2ccc(NC(=O)Nc3cccnc3Oc3ccccc3C(C)(C)C)c(F)c2)CC1
logP [5]: 5.5

CC(C)(C)c1ccccc1Oc1ncccc1NC(=O)Nc1ccc(C2(CN3CCCC3)CC2)cc1
logP [5]: 3.7

CC(C)(C)c1ccccc1Oc1ncccc1NC(=O)Nc1ccc(C2(CO)CC2)cc1
logP [5]: 4.6

COCC1(c2ccc(NC(=O)Nc3cccnc3Oc3ccccc3C(C)(C)C)cc2)CC1
logP [5]: 5.2

CC(C)(C)c1ccccc1Oc1ncccc1NC(=O)Nc1ccc(N2CCOCC2)cc1F
logP [5]: 4.5

COC(=O)C1(c2ccc(NC(=O)Nc3cccnc3Oc3ccccc3C(C)(C)C)cc2)CC1
logP [5]: 5.1

CC(C)N1CCC(COc2ccc(NC(=O)Nc3cccnc3Oc3ccccc3C(C)(C)C)c(F)c2)CC1
logP [5]: 3.8

CN(C)CC(C)(C)COc1ccc(NC(=O)Nc2cccnc2Oc2ccccc2C(C)(C)C)cc1
remaining at 10 min [16]: 12% | Stability (Liver microsomes [7]): Unstable | logP [5]: 5.1

CN(C)CC(C)(C)COc1ccc(NC(=O)Nc2cccnc2Oc2ccccc2[Si](C)(C)C)cc1
remaining at 10 min [16]: 29% | logP [5]: 4.7

CC(C)CN1CCC(COc2ccc(NC(=O)Nc3cccnc3Oc3ccccc3C(C)(C)C)c(F)c2)CC1
Vd [17]: 5 L/kg | clearance [18]: 22 mL/min/kg | Papp A→B [1]: 1.6 ×10⁻⁶ cm/s | half-life [19]: 3.4 h | remaining at 10 min [3]: 67% | logP [5]: 5.2 | bioavailability [20]: 40%
